ChEMBL document CHEMBL4177771, “Endoplasmic Reticulum-Localized Two-Photon-Absorbing Boron Dipyrromethenes as Advanced Photosensitizers for Photodynamic Therapy” (J Med Chem, 2018)

Key:
[1] = Drug uptake in lysosome of human HepG2 cells at 4 uM after 4 hrs by […]-based confocal microscopic method; assay type: ADME, subcellular; conditions: hepg2, 4 h
[2] = Drug uptake in endoplasmic reticulum of human HepG2 cells at 4 uM after 4 hrs by ER-tracker green-based confocal microscopic method; assay type: ADME, subcellular; conditions: hepg2, 4 h
Method in brief: (§1)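 Cells on glass-bottom dishes given 2 μM for 2 h or 4 μM for 4 h at 37 °C. After PBS washes, stained in HBSS with 0.2 μM ER-tracker or Mito-tracker green for 15 min at 37 °C. Confocal imaging: trackers excited at 488 nm, emission 500–570 nm; BODIPY excited at 633 nm, emission 650–760 nm.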

[3] = Drug uptake in endoplasmic reticulum of human HeLa cells at 4 uM after 4 hrs by ER-tracker green-based confocal microscopic method; assay type: ADME, subcellular; method in brief: as §1
[4] = Drug uptake in mitochondria of human HepG2 cells at 4 uM after 4 hrs by Mito-tracker green-based confocal microscopic method; assay type: ADME; conditions: hepg2, 4 h; method in brief: as §1
[5] = Drug uptake in mitochondria of human HeLa cells at 4 uM after 4 hrs by Mito-tracker green-based confocal microscopic method; assay type: ADME; method in brief: as §1
[6] = Drug uptake in lysosome of human HeLa cells at 4 uM after 4 hrs by […]-based confocal microscopic method; assay type: ADME, subcellular
[7] = Drug uptake in endoplasmic reticulum of human HepG2 cells at 2 uM after 2 hrs by ER-tracker green-based confocal microscopic method; assay type: ADME, subcellular; conditions: hepg2, 2 h; method in brief: as §1
[8] = Drug uptake in mitochondria of human HeLa cells at 2 uM after 2 hrs by Mito-tracker green-based confocal microscopic method; assay type: ADME; method in brief: as §1
[9] = Drug uptake in lysosome of human HepG2 cells at 2 uM after 2 hrs by […]-based confocal microscopic method; assay type: ADME, subcellular; conditions: hepg2, 2 h
[10] = Drug uptake in lysosome of human HeLa cells at 2 uM after 2 hrs by […]-based confocal microscopic method; assay type: ADME, subcellular
[11] = Drug uptake in endoplasmic reticulum of human HeLa cells at 2 uM after 2 hrs by ER-tracker green-based confocal microscopic method; assay type: ADME, subcellular; method in brief: as §1
[12] = Drug uptake in mitochondria of human HepG2 cells at 2 uM after 2 hrs by Mito-tracker green-based confocal microscopic method; assay type: ADME; conditions: hepg2, 2 h; method in brief: as §1

Measured: Drug uptake

CCOC(=O)COc1ccc(C2=C3C(C)=C(Br)C(/C=C/c4ccc5c(c4)c4ccccc4n5CCOCCOCCOC)=[N+]3[B-](F)(F)n3c(/C=C/c4ccc5c(c4)c4ccccc4n5CCOCCOCCOC)c(Br)c(C)c32)cc1
Not Active: [1] | [2] | [3] | [4] | [5] | [6]

CCOC(=O)COc1ccc(C2=C3C(C)=C(Br)C(/C=C/c4ccc(OCCOCCOCCOC)cc4)=[N+]3[B-](F)(F)n3c(/C=C/c4ccc(OCCOCCOCCOC)cc4)c(Br)c(C)c32)cc1
Not Active: [7] | [8] | [9] | [10] | [11] | [12]
